Experimental data from ChEMBL document CHEMBL3425494, “Design, synthesis, and antitumor evaluation of novel histone deacetylase inhibitors equipped with a phenylsulfonylfuroxan module as a nitric oxide donor” (J Med Chem, 2015).
Calls of active or inactive are those of the source. No cut-off for these calls is given here.

Assays:
[1] = target: T1, Histone deacetylase 8 (Homo sapiens, UniProt Q9BY41); assay: Inhibition of full length human recombinant HDAC8 expressed in baculovirus infected insect S9 cells using Ac-Leu-GlyLys(Tfa)-AMC as substrate after 30 mins by fluorescence assay
T1 sequence (Q9BY41 whole entry): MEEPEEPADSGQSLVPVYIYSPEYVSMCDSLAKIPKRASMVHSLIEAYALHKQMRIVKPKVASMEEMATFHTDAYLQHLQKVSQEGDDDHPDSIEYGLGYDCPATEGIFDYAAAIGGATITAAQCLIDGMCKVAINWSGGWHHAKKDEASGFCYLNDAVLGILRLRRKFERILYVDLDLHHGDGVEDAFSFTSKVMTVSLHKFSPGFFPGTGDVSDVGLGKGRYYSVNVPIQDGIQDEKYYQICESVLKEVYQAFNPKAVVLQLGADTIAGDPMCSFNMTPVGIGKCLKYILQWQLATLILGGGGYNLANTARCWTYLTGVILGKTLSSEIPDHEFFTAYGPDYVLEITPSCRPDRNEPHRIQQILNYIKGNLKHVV

[2] = Cytotoxicity against human ES2 cells assessed as growth inhibition after 48 hrs by MTT assay; format: functional, cell-based; settings: ES-2, 48 h
[3] = system: HEL; assay: Cell cycle arrest in human HEL cells assessed as accumulation at G1 phase at 0.5 uM after 48 hrs by propidium iodide staining-based flow cytometric analysis (reference value: 47.87%); format: functional
[4] = target: T2, Histone deacetylase 11 (Homo sapiens, UniProt Q96DB2); assay: Inhibition of full length human recombinant HDAC11 expressed in baculovirus infected insect S9 cells after 30 mins by fluorescence assay
T2 sequence (Q96DB2 whole entry): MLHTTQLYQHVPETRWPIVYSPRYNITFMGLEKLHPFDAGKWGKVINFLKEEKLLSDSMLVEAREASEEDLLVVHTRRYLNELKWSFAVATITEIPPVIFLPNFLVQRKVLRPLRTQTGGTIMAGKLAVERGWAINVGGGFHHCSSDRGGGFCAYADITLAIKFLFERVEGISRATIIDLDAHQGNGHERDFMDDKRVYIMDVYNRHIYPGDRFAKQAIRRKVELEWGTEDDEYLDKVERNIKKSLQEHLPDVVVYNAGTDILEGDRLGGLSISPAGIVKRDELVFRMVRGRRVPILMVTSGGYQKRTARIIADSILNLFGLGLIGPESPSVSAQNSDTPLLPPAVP

[5] = target: Histone deacetylase 3 (Homo sapiens, UniProt O15379); assay: Inhibition of full length human recombinant HDAC3 expressed in baculovirus infected insect S9 cells using Ac-Leu-GlyLys(Ac)-AMC as substrate after 30 mins by fluorescence assay
[6] = target: T3, Protein deacetylase HDAC6 (Homo sapiens) (UniProt Q9UBN7); settings: MV4-11, 12.5 nM
T3 sequence (whole entry): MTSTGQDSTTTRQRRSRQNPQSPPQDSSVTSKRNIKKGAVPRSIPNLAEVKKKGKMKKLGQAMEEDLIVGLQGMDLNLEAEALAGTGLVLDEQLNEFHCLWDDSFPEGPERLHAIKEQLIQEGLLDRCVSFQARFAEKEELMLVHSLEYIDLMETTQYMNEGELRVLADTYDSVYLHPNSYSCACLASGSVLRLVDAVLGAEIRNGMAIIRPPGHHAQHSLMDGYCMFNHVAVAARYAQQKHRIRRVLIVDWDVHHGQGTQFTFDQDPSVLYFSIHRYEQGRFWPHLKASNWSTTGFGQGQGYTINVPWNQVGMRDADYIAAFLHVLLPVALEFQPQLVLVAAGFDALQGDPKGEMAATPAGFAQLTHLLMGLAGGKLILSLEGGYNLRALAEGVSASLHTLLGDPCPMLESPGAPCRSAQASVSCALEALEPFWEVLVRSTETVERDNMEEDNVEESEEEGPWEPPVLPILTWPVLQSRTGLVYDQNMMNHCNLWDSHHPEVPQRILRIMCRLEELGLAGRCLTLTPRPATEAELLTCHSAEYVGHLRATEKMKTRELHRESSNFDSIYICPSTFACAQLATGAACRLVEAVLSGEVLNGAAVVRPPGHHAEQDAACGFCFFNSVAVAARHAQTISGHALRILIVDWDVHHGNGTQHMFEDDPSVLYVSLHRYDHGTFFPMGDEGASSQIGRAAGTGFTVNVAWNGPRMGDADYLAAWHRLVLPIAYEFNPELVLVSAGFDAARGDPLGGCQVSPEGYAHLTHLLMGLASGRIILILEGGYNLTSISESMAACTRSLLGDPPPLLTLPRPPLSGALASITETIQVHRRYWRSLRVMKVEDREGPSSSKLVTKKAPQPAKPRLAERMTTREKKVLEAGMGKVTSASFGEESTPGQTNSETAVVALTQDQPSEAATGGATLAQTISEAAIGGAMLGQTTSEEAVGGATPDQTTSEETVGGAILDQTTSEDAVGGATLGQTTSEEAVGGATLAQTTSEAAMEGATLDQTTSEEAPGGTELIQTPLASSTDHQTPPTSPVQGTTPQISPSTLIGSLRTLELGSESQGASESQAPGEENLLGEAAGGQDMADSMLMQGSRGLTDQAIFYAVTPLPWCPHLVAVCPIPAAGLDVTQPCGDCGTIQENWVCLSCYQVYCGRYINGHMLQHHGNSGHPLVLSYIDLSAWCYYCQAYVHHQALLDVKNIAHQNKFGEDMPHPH

[7] = Cytotoxicity against human 3AO cells assessed as growth inhibition after 48 hrs by MTT assay; format: functional, cell-based
[8] = system: HEL; assay: Antitumor activity against human HEL cells xenografted in BALB/c-nu mouse assessed as inhibition of tumor growth at 100 mg/kg/day, po administered for 21 days measured every 3 days during compound dosing relative to control; format: functional; settings: read-out: TGI
Method in brief: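 HEL s.c. xenografts in male BALB/c-nu mice (6–8 weeks), randomized at ~100 mm³, 6 per group; daily oral dosing for 21 days versus PBS/DMSO vehicle group. […] Student's two-tailed t test, p < 0.05.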

[9] = Cytotoxicity against human HCT116 cells assessed as growth inhibition after 48 hrs by MTT assay; format: functional, cell-based; settings: HCT-116, 48 h
[10] = system: Mus musculus; assay: Toxicity in BALB/c-nu mouse xenografted with human HEL cells assessed as body weight loss at 120 mg/kg/day, po administered for 21 days measured everyday during compound dosing; format: organism-based; parameters: route oral; settings: in vivo, 504 h
Method in brief: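 Male BALB/c-nu mice with s.c. HEL xenografts, 6 per group, given 120 mg/kg/day orally for 21 days; vehicle group received PBS containing DMSO. Body weight monitored regularly during treatment; mean ± SD.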

[11] = target: Histone deacetylase 2 (Homo sapiens) (UniProt Q92769); settings: MV4-11, 12.5 to 200 nM
[12] = system: HEL; assay: Cell cycle arrest in human HEL cells assessed as accumulation at S phase at 0.5 uM after 48 hrs by propidium iodide staining-based flow cytometric analysis (reference value: 46.88%); format: functional

Chain of Histone deacetylase 2 (Homo sapiens) (Q92769 whole entry): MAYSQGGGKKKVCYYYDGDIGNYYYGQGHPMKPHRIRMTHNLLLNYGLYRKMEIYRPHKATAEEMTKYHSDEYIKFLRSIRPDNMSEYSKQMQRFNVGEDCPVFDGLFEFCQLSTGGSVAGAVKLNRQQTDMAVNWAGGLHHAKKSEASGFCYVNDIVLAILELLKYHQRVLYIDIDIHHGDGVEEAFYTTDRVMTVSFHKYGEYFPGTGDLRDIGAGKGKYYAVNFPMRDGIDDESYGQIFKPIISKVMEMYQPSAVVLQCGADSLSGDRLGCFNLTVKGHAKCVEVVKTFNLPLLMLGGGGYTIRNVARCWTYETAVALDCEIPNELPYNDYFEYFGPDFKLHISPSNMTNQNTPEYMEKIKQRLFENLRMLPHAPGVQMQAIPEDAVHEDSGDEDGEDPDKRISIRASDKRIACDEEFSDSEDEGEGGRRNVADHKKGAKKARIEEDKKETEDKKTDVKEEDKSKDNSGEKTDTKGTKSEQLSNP
Chain of Histone deacetylase 3 (O15379 whole entry): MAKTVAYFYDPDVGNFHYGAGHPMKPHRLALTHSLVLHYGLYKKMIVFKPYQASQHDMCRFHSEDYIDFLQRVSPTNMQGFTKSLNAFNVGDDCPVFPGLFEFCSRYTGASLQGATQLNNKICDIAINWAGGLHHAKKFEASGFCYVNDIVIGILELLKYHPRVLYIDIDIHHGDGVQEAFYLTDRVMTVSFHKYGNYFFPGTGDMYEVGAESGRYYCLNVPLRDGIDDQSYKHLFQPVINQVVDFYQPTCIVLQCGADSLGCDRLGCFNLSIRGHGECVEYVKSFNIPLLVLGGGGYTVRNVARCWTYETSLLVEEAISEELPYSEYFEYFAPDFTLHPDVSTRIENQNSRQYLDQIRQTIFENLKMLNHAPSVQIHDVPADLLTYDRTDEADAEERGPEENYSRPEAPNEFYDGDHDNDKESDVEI

IC50 [1]: 0.343 µM
IC50 [4]: 0.608 µM
IC50 [5]: 0.532 µM
inhibition [6]: Active
inhibition [11]: Active
Compound: O=C(CCCCCOc1no[n+]([O-])c1S(=O)(=O)c1ccccc1)NO
IC50 [2]: 1.39 µM
Activity [3]: 90.24%
IC50 [7]: 5.84 µM
inhibition in vivo at 100 mg/kg/day [8]: 38%
IC50 [9]: 1.51 µM
Activity [10]: Non-toxic
Activity [12]: 9.31%
